Data set [1] deals with Acetyl-CoA carboxylase (Rattus norvegicus, UniProt P11497+Q1HEC0). Description: Inhibition of rat ACC1/2 assessed as malonyl-CoA synthesis. Format: protein assay. The gist of the method: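 Rat liver cytosolic ACC is preincubated with compound or DMSO for 30 min at 37 °C in Tris acetate pH 7.5 buffer. The reaction uses the liver-ACC substrate mix: 2.12 mM ATP, 18.2 mM NaHCO3 and [14C]acetyl-CoA. Residual acetyl-CoA is removed as acetyl-carnitine on cation-exchange resin, and [14C]malonyl-CoA in the eluate is counted. IC50 is the mean of at least two experiments.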

The test system of a further data set is HepG2. Description: Inhibition of fatty acid synthesis in human HepG2 cells assessed as [14C]acetate incorporation after 2 hrs by liquid scintillation counter. Format: functional, cell-based. The settings on record: HepG2, 2 h. The gist of the method:
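HepG2 cells are plated at 3 × 10^5/well and grown 48 h in DMEM/10% FBS. They are serum-starved 1 h in DMEM with 1.5% BSA, with or without compound. Radiolabelled acetate is added for 2 h. Cells are washed, then saponified with KOH for 2 h at 70 °C. After hexane washes and acidification to pH <2, fatty acids are extracted into hexane.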

In data set [2] the target is Acetyl-CoA carboxylase (Homo sapiens, UniProt Q13085+O00763). Description: Inhibition of human ACC1/2 assessed as [14C]malonyl-CoA synthesis. Format: protein assay. The gist of the method:
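Enzyme source: human liver cytosol, ammonium sulfate precipitated (30%) and anion-exchange purified in MOPS pH 7.5 buffer. It is preincubated with compound or DMSO for 30 min at 37 °C in Tris acetate pH 7.5 buffer. Substrates are 2.12 mM ATP, 18.2 mM NaHCO3 and [14C]acetyl-CoA. Unreacted acetyl-CoA is converted to acetyl-carnitine and retained on cation-exchange resin, and eluted [14C]malonyl-CoA is counted. IC50 is the mean of at least two experiments.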

A short description of data set [3]: Metabolic stability in human liver microsomes assessed as compound recovery after 15 mins by LC-MS/MS. Format: ADME, Microsome. The note with it: read-out: Stability. The gist of the method:
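Compound is incubated at 37 °C with 1 mg/mL human liver microsomes in phosphate buffer with an NADPH-generating system (glucose-6-phosphate, NADP, G6P dehydrogenase) plus MgCl2 and KCl. Levels at 0 and 15 min are measured by LC–MS/MS, and percent remaining is taken from their ratio.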

A short description of data set [4]: Chemical stability of the compound in simulated gastric media assessed as compound recovery at pH 1.2 after 3 hrs by HPLC method. Format: physicochemical. The settings on record: read-out: Stability. The gist of the method:
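Acid stability: compound is held in aqueous solution at pH 1.2 for 3 h at 37 °C. Parent remaining is quantified by HPLC.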

Turning to `CC(=O)N1CCC(C(=O)N2CCC(N3CCN(C(=O)c4cc(-c5ccc(C)cc5)nc(-c5ccc(C)cc5)c4)CC3)CC2)CC1`, the IC50 at Acetyl-CoA carboxylase [1] is given as 70 nM.
In the case of `CC(=O)N1CCC(C(=O)N2CCC(N3CCN(C(=O)c4cc(-c5ccc(C)cc5)nc(-c5ccc6[nH]c(C)c(C)c6c5)c4)CC3)CC2)CC1`, the concentration for half-maximal inhibition (IC50) amounted to 294 nM with HepG2 and 33 nM on Acetyl-CoA carboxylase [2].
As for `CCNC(=O)Nc1sc2ccccc2c1C(=O)N1CCN(C2CCN(C(C)=O)CC2)CC1`, on Acetyl-CoA carboxylase [2], the IC50 is listed as 1864 nM.
`CCNC(=O)Nc1sc2ccccc2c1C(=O)N1CCN(C2CCN(C(=O)CC)CC2)CC1`: on Acetyl-CoA carboxylase [2], the IC50 is listed as 597 nM.
On to `CCCC(=O)N1CCC(N2CCN(C(=O)c3c(NC(=O)NCC)sc4ccccc34)CC2)CC1`, for which, at Acetyl-CoA carboxylase [2], the half-maximal inhibitory concentration (IC50) is given as 242 nM.
`CCCCC(=O)N1CCC(N2CCN(C(=O)c3c(NC(=O)NCC)sc4ccccc34)CC2)CC1`: at Acetyl-CoA carboxylase [2], the IC50 is listed as 207 nM.
Same read-out and setting: the value for `CCNC(=O)Nc1sc2ccccc2c1C(=O)N1CCN(C2CCN(C(=O)CC(C)C)CC2)CC1` was 144 nM; that for `CCNC(=O)Nc1sc2ccccc2c1C(=O)N1CCN(C2CCN(C(=O)C(C)C)CC2)CC1` was 131 nM.
For `CCNC(=O)Nc1sc2ccccc2c1C(=O)N1CCN(C2CCN(C(=O)C3CCCCC3)CC2)CC1`, the half-inhibitory concentration (IC50) with HepG2 is 146 nM; at Acetyl-CoA carboxylase [2], 81 nM.
In the case of `CCNC(=O)Nc1sc2ccccc2c1C(=O)N1CCN(C2CCN(C(=O)C(C)(C)C)CC2)CC1`, the figures for the half-maximal inhibitory concentration (IC50) in the data set with HepG2 and at Acetyl-CoA carboxylase [2] were 450 nM and 109 nM, respectively.
As for `CCNC(=O)Nc1sc2ccccc2c1C(=O)N1CCN(C2CCN(C(=O)OC)CC2)CC1`, the IC50 on Acetyl-CoA carboxylase [2] is reported as 175 nM.
Take `CCNC(=O)Nc1sc2ccccc2c1C(=O)N1CCN(C2CCN(C(=O)OCC)CC2)CC1`: the results for the IC50 in the data set with HepG2 and on Acetyl-CoA carboxylase [2] were 228 nM and 55 nM, respectively.
Regarding `CCNC(=O)Nc1sc2ccccc2c1C(=O)N1CCN(C2CCN(C(=O)OC(C)C)CC2)CC1`, in data set [3], the remaining at 0.25 h worked out at 3%. Moreover, the 50% inhibitory concentration (IC50) in the data set with HepG2 stood at 208 nM; on Acetyl-CoA carboxylase [2], 28 nM.
As to `CCNC(=O)Nc1sc2ccccc2c1C(=O)N1CCN(C2CCN(C(=O)OC3CCCC3)CC2)CC1`, the concentration for half-maximal inhibition (IC50) in the data set with HepG2 is 512 nM; at Acetyl-CoA carboxylase [2], 52 nM.
On to `CCNC(=O)Nc1sc2ccccc2c1C(=O)N1CCN(C2CCN(C(=O)OC3CCCCC3)CC2)CC1`, for which the results for the IC50 with HepG2 and at Acetyl-CoA carboxylase [2] were 635 nM and 76 nM, respectively.
As for `CCNC(=O)Nc1sc2ccccc2c1C(=O)N1CCN(C2CCN(C(=O)OC(C)(C)C)CC2)CC1`, in data set [4], the remaining at 3 h was 23%. Also, the IC50 was determined as 79 nM in the data set on HepG2 and 24 nM on Acetyl-CoA carboxylase [2].
In the case of `CCNC(=O)Nc1sc2ccccc2c1C(=O)N1CCN(C2CCN(C(=O)NC(C)(C)C)CC2)CC1`, the values for the IC50 in the data set with HepG2 and on Acetyl-CoA carboxylase [2] were 775 nM and 119 nM, respectively.
With `CCNC(=O)Nc1sc2ccccc2c1C(=O)N1CCN(C2CCN(C(=O)OC(C)(C)CF)CC2)CC1`, the remaining at 0.25 h in data set [3] came out at 3%. Besides, in data set [4], the remaining at 3 h was 98%. For the same compound, the results for the concentration for half-maximal inhibition (IC50) in the data set with HepG2 and on Acetyl-CoA carboxylase [2] were 61 nM and 17 nM, respectively.
Regarding `CCNC(=O)Nc1sc2ccccc2c1C(=O)N1CCN(C2CCN(C(=O)OC(C)(C)C(F)(F)F)CC2)CC1`, the remaining at 0.25 h in data set [3] turned out to be 5%. Further, in data set [4], the remaining at 3 h was 100%. Besides, the IC50 is 81 nM with HepG2 and 31 nM on Acetyl-CoA carboxylase [2].
Regarding `CCNC(=O)Nc1sc2ccc(C)cc2c1C(=O)N1CCN(C2CCN(C(=O)OC(C)C)CC2)CC1`, in data set [3], the remaining at 0.25 h is 3%. Also, the figures for the IC50 with HepG2 and at Acetyl-CoA carboxylase [2] were 254 nM and 32 nM, respectively.
For `CCNC(=O)Nc1sc2cc(C)ccc2c1C(=O)N1CCN(C2CCN(C(=O)OC(C)C)CC2)CC1`, in data set [3], the remaining at 0.25 h was 77%. Besides, the half-inhibitory concentration (IC50) in the data set with HepG2 is 628 nM; at Acetyl-CoA carboxylase [2], 60 nM.
`CCNC(=O)Nc1sc2cc(C)ccc2c1C(=O)N1CCN(C2CCN(C(=O)OC(C)(C)CF)CC2)CC1`: the remaining at 0.25 h in data set [3] was found to be 84%. Moreover, the 50% inhibitory concentration (IC50) came out at 73 nM in the data set with HepG2 and 32 nM on Acetyl-CoA carboxylase [2].
As for `CCNC(=O)Nc1sc2cc(C(F)(F)F)ccc2c1C(=O)N1CCN(C2CCN(C(=O)OC(C)(C)C(F)(F)F)CC2)CC1`, in data set [3], the remaining at 0.25 h was determined as 7%. In addition, the half-maximal inhibitory concentration (IC50) at Acetyl-CoA carboxylase [2] is reported as 98 nM.
As to `CCNC(=O)Nc1sc2cc(F)ccc2c1C(=O)N1CCN(C2CCN(C(=O)OC(C)(C)C(F)(F)F)CC2)CC1`, the remaining at 0.25 h in data set [3] worked out at 17%. Moreover, the IC50 at Acetyl-CoA carboxylase [2] is 62 nM.
On to `CCNC(=O)Nc1sc2cc(Cl)ccc2c1C(=O)N1CCN(C2CCN(C(=O)OC(C)(C)C(F)(F)F)CC2)CC1`, for which the remaining at 0.25 h in data set [3] came out at 51%. Moreover, at Acetyl-CoA carboxylase [2], the half-inhibitory concentration (IC50) is on record as 38 nM.
As to `CCNC(=O)Nc1sc2cc(OC)ccc2c1C(=O)N1CCN(C2CCN(C(=O)OC(C)(C)C(F)(F)F)CC2)CC1`, the remaining at 0.25 h in data set [3] is 29%. Also, the values for the concentration for half-maximal inhibition (IC50) in the data set on HepG2 and on Acetyl-CoA carboxylase [2] were 67 nM and 27 nM, respectively.
Taken in the same sequence, the figures for `CCNC(=O)Nc1sc2cccnc2c1C(=O)N1CCN(C2CCN(C(=O)OC(C)(C)C(F)(F)F)CC2)CC1` were 13%, 49 nM and 12 nM.
Regarding `CCNC(=O)Nc1sc2ccncc2c1C(=O)N1CCN(C2CCN(C(=O)OC(C)(C)C(F)(F)F)CC2)CC1`, on Acetyl-CoA carboxylase [2], the half-inhibitory concentration (IC50) amounted to 117 nM.
For `CCNC(=O)Nc1sc2cnccc2c1C(=O)N1CCN(C2CCN(C(=O)OC(C)(C)C(F)(F)F)CC2)CC1`, in data set [3], the remaining at 0.25 h is 67%. Besides, the IC50 stood at 152 nM in the data set on HepG2 and 41 nM at Acetyl-CoA carboxylase [2].
In the same order, the values of `CCNC(=O)Nc1sc2ncccc2c1C(=O)N1CCN(C2CCN(C(=O)OC(C)(C)C(F)(F)F)CC2)CC1` are 3%, 67 nM and 45 nM.
With `CCNC(=O)Nc1sc2ccccc2c1C(=O)N1CCN(C2CCN(C(=O)C3CCN(C(C)=O)CC3)CC2)CC1.O=C(O)/C=C\C(=O)O`, on Acetyl-CoA carboxylase [2], the concentration for half-maximal inhibition (IC50) amounted to 74 nM.
`CCNC(=O)Nc1sc2ccccc2c1C(=O)N1CCN(C2CCN(C(=O)C3CCCC3)CC2)CC1.O=C(O)/C=C\C(=O)O`: the results for the IC50 with HepG2 and at Acetyl-CoA carboxylase [2] were 309 nM and 49 nM, respectively.

(Values after ChEMBL document CHEMBL1681752, “Discovery of novel (4-piperidinyl)-piperazines as potent and orally active acetyl-CoA carboxylase 1/2 non-selective inhibitors: F-Boc and triF-Boc groups are acid-stable bioisosteres for the Boc group” (Bioorg Med Chem, 2011).)
